The assay relates to HEK293. Briefly: Inhibitory activity against sphingosine kinase expressed in HEK293 cells at 10 uM. Type of assay: cell-based. The conditions noted are these: Homo sapiens. Put shortly: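 Sphingosine kinase from cytosolic fractions of HEK 293 cells transfected to overexpress the enzyme (0.125 μg). Substrate D-erythro-sphingosine 10 μM in Triton X-100 (0.25% final), with [³²P]ATP (10 μCi, 1 mM) and MgCl₂ 10 mM. Analogues tested at 10 μM. After 10 min at 37 °C, sphingosine-1-phosphate formation measured. Activity given as % of vehicle-only control; means ± S.D.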
In the case of `N[C@@H](CO)[C@@H](F)CCc1ccccc1`, the inhibition worked out at 62%.

As for `N[C@@H](CO)[C@@H](O)CCc1ccccc1`, the inhibition came to 72%.

Regarding `CCCCCCCC(F)/C=C/[C@@H](N)CO` (stereo partly drawn), the inhibition worked out at 80%.

Take `CCCCCCC/C=C/[C@@H](O)[C@@H](N)CO`: the inhibition amounted to 69%.

The compound `CCCCCCCCC[C@H](O)[C@@H](N)CO` came in with an inhibition of 50%.

`CCCCCCCCC[C@H](F)[C@@H](N)CO`: the inhibition turned out to be 68%.

As to `N[C@@H](CO)[C@@H](O)/C=C/c1ccccc1`, the inhibition turned out to be 79%.

With `N[C@@H](CO)[C@H](O)CCc1ccccc1`, the inhibition was 59%.

`CCCCCCC/C=C/[C@H](O)[C@@H](N)CO` registered an inhibition of 70%.

On to `CCCCCCCCCCCCC/C=C/[C@@H](O)[C@H](CO)N(C)C`, for which the inhibition worked out at 47%.

In turn, `CCCCCCC/C=C/[C@H](F)[C@@H](N)CO` showed an inhibition of 82%.

In turn, `N[C@@H](CO)[C@H](O)/C=C/c1ccccc1` showed an inhibition of 77%.

Take `CCCCCCCCC[C@@H](O)[C@@H](N)CO`: the inhibition worked out at 48%.

For the origin of these results see ChEMBL document CHEMBL1131877, “Structure-activity relationship of short-chain sphingoid bases as inhibitors of sphingosine kinase” (Bioorg Med Chem Lett, 1999).
